Test results as given in ChEMBL document CHEMBL1240487, “Discovery of a potent, selective, and orally bioavailable pyridinyl-pyrimidine phthalazine aurora kinase inhibitor” (J Med Chem, 2010).
Each block holds one molecule with its values, some of them ahead of it. Calls of active or inactive are those of the source. The rule behind the calls is not given here.

Legend:
[1] = target: Proto-oncogene tyrosine-protein kinase Src (Homo sapiens, UniProt P12931); test: Inhibition of Src by HTRF assay
Procedure, shortened: (§1)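 Enzyme inhibition was run with ATP at its Km for each kinase. Values are averages of at least two determinations.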

[2] = target: RAC-beta serine/threonine-protein kinase (Homo sapiens, UniProt P31751); test: Inhibition of PKBbeta by HTRF assay; procedure, shortened: as §1
Chain of RAC-beta serine/threonine-protein kinase (P31751 whole entry): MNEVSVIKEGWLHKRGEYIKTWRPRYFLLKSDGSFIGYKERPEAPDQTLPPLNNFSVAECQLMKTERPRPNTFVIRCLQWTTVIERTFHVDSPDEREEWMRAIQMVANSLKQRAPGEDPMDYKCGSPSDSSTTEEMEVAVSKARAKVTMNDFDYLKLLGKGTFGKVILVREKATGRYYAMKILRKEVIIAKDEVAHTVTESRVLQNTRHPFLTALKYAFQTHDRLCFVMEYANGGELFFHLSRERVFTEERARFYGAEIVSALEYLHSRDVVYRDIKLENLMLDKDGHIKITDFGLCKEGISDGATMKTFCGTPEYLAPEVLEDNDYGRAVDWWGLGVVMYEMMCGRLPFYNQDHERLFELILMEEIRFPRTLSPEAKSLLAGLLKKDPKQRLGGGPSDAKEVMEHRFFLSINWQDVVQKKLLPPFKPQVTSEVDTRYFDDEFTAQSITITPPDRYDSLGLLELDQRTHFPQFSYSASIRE

Aurora kinase B = Aurora kinase B (Homo sapiens, UniProt Q96GD4); test: Inhibition of aurora B in human HeLa cells assessed as increase of >= 4N DNA level at 0.313 uM after 24 hrs using Hoechst staining by flow cytometry; assay type: cell-based
Chain of Aurora kinase B (Q96GD4 whole entry): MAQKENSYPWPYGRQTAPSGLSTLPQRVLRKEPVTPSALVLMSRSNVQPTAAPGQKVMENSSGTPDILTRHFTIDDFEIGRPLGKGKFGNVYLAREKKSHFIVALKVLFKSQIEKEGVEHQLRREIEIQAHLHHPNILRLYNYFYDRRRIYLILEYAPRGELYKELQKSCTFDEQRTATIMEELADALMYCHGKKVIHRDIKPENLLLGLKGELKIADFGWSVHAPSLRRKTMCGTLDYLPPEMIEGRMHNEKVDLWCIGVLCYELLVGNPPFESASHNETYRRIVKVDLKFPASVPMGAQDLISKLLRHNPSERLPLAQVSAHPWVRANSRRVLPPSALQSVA
Procedure, shortened: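 In the 24 h DNA ploidy assay, HeLa cells were exposed to compound for 24 h. The read-out was accumulation of cells with ≥4N DNA content relative to control. For the single-concentration test, cells were treated at 0.313 μM, and p-histone H3 Ser10 and DNA content (2N/4N/8N) were read by flow cytometry. The ploidy read-out gave an EC50.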

Plasma [3] = test: Drug level in human COLO205 cells xenografted in CD1 mouse plasma at 50 mg/kg, po after 3 to 6 hrs; assay type: ADME, organism-based, COLO 205; set-up: dose 50 mg/kg, route oral; conditions: in vivo
Procedure, shortened: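 COLO 205 xenograft-bearing mice received a single 50 mg/kg oral dose (N = 12 per group). Plasma was sampled at 3, 6 and 24 h (N = 4 per time point) and analyzed for drug concentration. Results are reported as mean ± SD.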

Plasma [4] = test: Fraction unbound in mouse plasma at 10 uM after 6 hrs by ultrafiltration; assay type: ADME, cell-free
Plasma [5] = test: Fraction unbound in mouse plasma at 10 uM after 24 hrs by ultrafiltration; assay type: ADME, cell-free
[6] = target: Aurora kinase A (Homo sapiens) (UniProt O14965); test: Inhibition of aurora A autophosphorylation in human HeLa cells at 0.313 uM after 3 hrs by Western blotting
Chain of Aurora kinase A (Homo sapiens) (O14965 whole entry): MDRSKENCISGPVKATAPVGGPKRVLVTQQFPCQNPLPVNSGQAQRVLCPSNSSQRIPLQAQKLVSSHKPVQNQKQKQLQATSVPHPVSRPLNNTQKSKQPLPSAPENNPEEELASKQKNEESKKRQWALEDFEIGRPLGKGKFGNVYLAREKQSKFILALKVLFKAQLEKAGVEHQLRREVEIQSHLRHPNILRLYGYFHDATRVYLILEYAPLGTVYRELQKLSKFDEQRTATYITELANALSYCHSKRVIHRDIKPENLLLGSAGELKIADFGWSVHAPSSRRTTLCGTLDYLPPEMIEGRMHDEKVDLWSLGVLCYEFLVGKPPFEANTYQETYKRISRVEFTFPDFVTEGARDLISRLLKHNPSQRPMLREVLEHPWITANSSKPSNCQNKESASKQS

[7] = target: Hepatocyte growth factor receptor (Homo sapiens, UniProt P08581); test: Inhibition of c-Met by HTRF assay; procedure, shortened: as §1
Chain of Hepatocyte growth factor receptor (P08581 whole entry): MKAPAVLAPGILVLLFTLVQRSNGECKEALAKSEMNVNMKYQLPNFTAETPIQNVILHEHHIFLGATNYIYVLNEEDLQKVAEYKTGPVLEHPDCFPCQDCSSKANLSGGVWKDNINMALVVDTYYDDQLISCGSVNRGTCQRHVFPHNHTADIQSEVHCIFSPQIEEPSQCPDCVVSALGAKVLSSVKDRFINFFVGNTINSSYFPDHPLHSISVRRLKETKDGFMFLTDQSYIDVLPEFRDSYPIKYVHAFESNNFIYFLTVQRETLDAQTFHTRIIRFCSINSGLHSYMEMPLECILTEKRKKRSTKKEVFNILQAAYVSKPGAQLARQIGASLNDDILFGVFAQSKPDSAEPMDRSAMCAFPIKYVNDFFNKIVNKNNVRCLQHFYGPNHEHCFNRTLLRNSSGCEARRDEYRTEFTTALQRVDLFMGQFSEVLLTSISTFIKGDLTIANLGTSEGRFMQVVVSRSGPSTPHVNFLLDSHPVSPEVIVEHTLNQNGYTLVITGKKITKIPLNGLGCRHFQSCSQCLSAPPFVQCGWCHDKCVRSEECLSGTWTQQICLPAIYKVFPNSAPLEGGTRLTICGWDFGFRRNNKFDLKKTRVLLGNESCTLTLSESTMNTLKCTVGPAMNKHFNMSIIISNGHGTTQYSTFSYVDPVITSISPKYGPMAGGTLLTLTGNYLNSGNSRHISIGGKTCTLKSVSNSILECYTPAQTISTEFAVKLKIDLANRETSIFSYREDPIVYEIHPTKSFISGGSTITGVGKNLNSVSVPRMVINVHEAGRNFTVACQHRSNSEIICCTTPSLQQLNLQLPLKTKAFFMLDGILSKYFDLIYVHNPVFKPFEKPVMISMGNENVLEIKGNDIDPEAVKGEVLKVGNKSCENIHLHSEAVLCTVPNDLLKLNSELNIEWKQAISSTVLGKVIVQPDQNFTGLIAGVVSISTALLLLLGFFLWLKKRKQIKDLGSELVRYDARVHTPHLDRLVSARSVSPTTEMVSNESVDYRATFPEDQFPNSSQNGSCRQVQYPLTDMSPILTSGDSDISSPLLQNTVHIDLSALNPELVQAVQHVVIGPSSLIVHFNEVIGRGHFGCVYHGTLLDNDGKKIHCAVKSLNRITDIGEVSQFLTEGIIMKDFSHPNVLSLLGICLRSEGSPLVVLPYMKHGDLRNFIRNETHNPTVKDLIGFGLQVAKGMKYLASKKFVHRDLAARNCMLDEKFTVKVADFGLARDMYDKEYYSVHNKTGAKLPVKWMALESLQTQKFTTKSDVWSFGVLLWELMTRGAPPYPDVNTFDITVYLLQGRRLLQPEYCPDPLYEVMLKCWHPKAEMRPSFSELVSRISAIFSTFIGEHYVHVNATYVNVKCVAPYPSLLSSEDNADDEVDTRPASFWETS

[8] = Half life in Sprague-Dawley rat at 0.5 mg/kg, iv and 2 mg/kg, po; assay type: ADME, organism-based; conditions: in vivo

Chain of Proto-oncogene tyrosine-protein kinase Src (P12931 2-536 limits assumed): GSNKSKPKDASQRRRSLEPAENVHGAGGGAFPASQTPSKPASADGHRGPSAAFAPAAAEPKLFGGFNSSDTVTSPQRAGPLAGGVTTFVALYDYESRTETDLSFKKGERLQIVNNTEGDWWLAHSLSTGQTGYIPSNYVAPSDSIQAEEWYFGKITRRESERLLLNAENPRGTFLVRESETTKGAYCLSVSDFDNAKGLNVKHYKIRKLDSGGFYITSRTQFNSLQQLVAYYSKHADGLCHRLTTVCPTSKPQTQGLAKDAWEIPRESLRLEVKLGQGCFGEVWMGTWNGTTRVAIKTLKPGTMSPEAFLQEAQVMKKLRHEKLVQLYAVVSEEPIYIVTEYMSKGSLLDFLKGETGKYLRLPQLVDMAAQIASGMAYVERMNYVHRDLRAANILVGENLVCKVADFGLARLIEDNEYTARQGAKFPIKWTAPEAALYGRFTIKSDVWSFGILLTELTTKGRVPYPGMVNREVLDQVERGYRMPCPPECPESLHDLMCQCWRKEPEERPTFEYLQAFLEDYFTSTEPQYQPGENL

IC50 [1]: 5.75 µM
Structure (SMILES): CNc1nccc(-c2cccnc2Oc2ccc(NC(=O)c3cccc(C(F)(F)F)c3)cc2C)n1

IC50 [2]: > 25 µM | Activity (Aurora kinase B): Active | Cp (Plasma [3]): >= 20000 ng/ml | unbound concentration (Plasma [4]): < 20 ng/mL | unbound concentration (Plasma [5]): < 2.5 ng/mL | Activity [6]: Active
Structure (SMILES): CNc1nccc(-c2cccnc2Oc2ccc(Nc3nnc(-c4ccc(F)cc4)c4ccccc34)cc2)n1

IC50 [7]: > 1 µM | half-life [8]: 2.8 h
Structure (SMILES): CNc1nccc(-c2cccnc2Oc2ccc(NC(=O)c3ccccc3Nc3ccccc3)cc2)n1
